Consider 7 compounds from ChEMBL document CHEMBL1828575, “Design, synthesis and antiproliferative activities of biarylolefins based on polyhydroxylated and carbohydrate scaffolds” (Eur J Med Chem, 2011).

Assay [1] is filed under the species Ovis aries. Briefly: Inhibition of sheep brain tubulin polymerization at 10 uM. The gist of the method: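 Microtubule protein from sheep brain, purified by two assembly/disassembly cycles (37 °C/0 °C), in 100 mM MES pH 6.6, 1 mM EGTA, 0.5 mM MgCl₂. Compounds in DMSO were tested at a single concentration, with incubation at 37 °C for 10 min and then 0 °C for 5 min before measuring assembly rate, following a modified Guénard protocol.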

A short description of assay [2]: Cytotoxicity against human NCI60 cells assessed as cellular growth at 10 uM after 48 hrs by SRB assay relative to untreated control. The assay is classed as functional. The gist of the method:
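NCI-60 panel lines grown in RPMI 1640 with 5% FBS and 2 mM L-glutamine. Plated at 5000–40,000 cells/well and preincubated 24 h at 37 °C, 5% CO₂, with time-zero plates fixed in TCA. Compounds, dissolved in DMSO and diluted in medium, were applied for 48 h. Cells were TCA-fixed (10% final for adherent, 16% for suspension) and stained with 0.4% SRB in 1% acetic acid. Dye was solubilised in 10 mM Tris base and read at 515 nm; growth was expressed as a percentage of untreated control.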
(Sulforhodamine B stains cellular protein and so reports cell mass.)

The test system of assay [3] is PC-3. Briefly: Cytotoxicity against human PC3 cells at 10^-6 M after 72 hrs by MTS assay. The assay is classed as functional. Particulars: PC-3, 72 h, read-out: GI. The essentials: (§1)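 Preliminary screen at 10^-5 and 10^-6 M. Cells were grown in RPMI with 10% fetal calf serum plus penicillin, streptomycin and fungizone under 5% CO₂, plated in 96-well plates, and dosed 24 h later from DMSO stocks (1% DMSO final, same in controls). After 72 h, MTS was added for 3 h at 37 °C and absorbance read at 490 nm. Inhibition was calculated as (1 − OD treated/OD control) × 100, in triplicate.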
On the technique in general: Formazan colour is commonly taken as a measure of viable cells.

The subject of assay [4] is SF-268. Briefly: Cytotoxicity against human SF268 cells at 10^-6 M after 72 hrs by MTS assay. It counts as functional. The following applies: SF-268, 72 h, read-out: GI. The essentials: as §1
Assay [5] relates to SK-OV-3. The assay is described as follows: Cytotoxicity against human SKOV3 cells at 10^-6 M after 72 hrs by MTS assay. Particulars: SK-OV-3, 72 h, read-out: GI. The assay is classed as functional. The gist of the method:
as §1

Assay [6] deals with OVCAR-8. Briefly: Cytotoxicity against human OVCAR8 cells at 10^-6 M after 72 hrs by MTS assay. It counts as functional. The following applies: OVCAR-8, 72 h, read-out: GI. The essentials: as §1
Assay [7] concerns MIA PaCa-2. The assay is described as follows: Cytotoxicity against human MIAPaCa2 cells at 10^-6 M after 72 hrs by MTS assay. Particulars: MIA PaCa-2, 72 h, read-out: GI. The assay is classed as functional.
Assay [8] deals with HL-60. The assay is described as follows: Cytotoxicity against human HL60 cells at 10^-6 M after 72 hrs by MTS assay. Particulars: HL-60, 72 h, read-out: GI. The assay is classed as functional. The gist of the method: (§2)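 Cells grown in RPMI with 10% fetal calf serum, penicillin, streptomycin and fungizone under 5% CO₂. Plated in 96-well plates and dosed 24 h later with compound in DMSO (1% final DMSO; controls got DMSO alone). After 72 h, MTS was added for 3 h at 37 °C and A490 read. Inhibition = (1 − OD treated/OD control) × 100, in triplicate.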

Assay [9] in a line: Cytotoxicity against human HL60R cells at 10^-6 M after 72 hrs by MTS assay. Particulars: read-out: GI. The assay is classed as functional. The essentials: as §2
Assay [10] has as its system K562. Briefly: Cytotoxicity against human K562 cells at 10^-6 M after 72 hrs by MTS assay. The assay is classed as functional. The following applies: K562, 72 h, read-out: GI. The essentials: as §2
Assay [11] deals with HCT-116. Briefly: Cytotoxicity against human HCT116 cells at 10^-5 M after 72 hrs by MTS assay. It counts as functional. The following applies: HCT-116, 72 h, read-out: GI. The essentials:
as §2

Assay [12] concerns HT-29. Briefly: Cytotoxicity against human HT-29 cells at 10^-5 M after 72 hrs by MTS assay. It counts as functional. The following applies: HT-29, 72 h, read-out: GI. The essentials:
as §2

The subject of assay [13] is HCT-15. The assay is described as follows: Cytotoxicity against human HCT15 cells at 10^-5 M after 72 hrs by MTS assay. It counts as functional. Particulars: HCT-15, 72 h, read-out: GI. The gist of the method:
as §2

Assay [14] relates to MCF7. Briefly: Cytotoxicity against human MCF7 cells at 10^-5 M after 72 hrs by MTS assay. It counts as functional. The following applies: MCF7, 72 h, read-out: GI.
Assay [15] in a line: Cytotoxicity against human MDA231 cells at 10^-5 M after 72 hrs by MTS assay. The assay is classed as functional. Particulars: MDA-MB-231, 72 h, read-out: GI. The gist of the method:
as §1

The test system of assay [16] is A549. The assay is described as follows: Cytotoxicity against human A549 cells at 10^-5 M after 72 hrs by MTS assay. The assay is classed as functional. The following applies: A549, 72 h, read-out: GI. The gist of the method:
as §2

Assay [17] relates to PC-3. Briefly: Cytotoxicity against human PC3 cells at 10^-5 M after 72 hrs by MTS assay. Particulars: PC-3, 72 h, read-out: GI. It counts as functional. The gist of the method: as §1
For assay [18], the system named is SF-268. The assay is described as follows: Cytotoxicity against human SF268 cells at 10^-5 M after 72 hrs by MTS assay. It counts as functional. The following applies: SF-268, 72 h, read-out: GI. The essentials: as §1
Assay [19] concerns SK-OV-3. Briefly: Cytotoxicity against human SKOV3 cells at 10^-5 M after 72 hrs by MTS assay. It counts as functional. Particulars: SK-OV-3, 72 h, read-out: GI. The essentials: as §1
The test system of assay [20] is OVCAR-8. The assay is described as follows: Cytotoxicity against human OVCAR8 cells at 10^-5 M after 72 hrs by MTS assay. It counts as functional. The following applies: OVCAR-8, 72 h, read-out: GI. The essentials:
as §1

Assay [21] deals with MIA PaCa-2. Briefly: Cytotoxicity against human MIAPaCa2 cells at 10^-5 M after 72 hrs by MTS assay. The following applies: MIA PaCa-2, 72 h, read-out: GI. It counts as functional.
Assay [22] has as its system HL-60. Briefly: Cytotoxicity against human HL60 cells at 10^-5 M after 72 hrs by MTS assay. The following applies: HL-60, 72 h, read-out: GI. It counts as functional. The gist of the method: as §2
The nature of assay [23]: Cytotoxicity against human HL60R cells at 10^-5 M after 72 hrs by MTS assay. The following applies: read-out: GI. The assay is classed as functional, HL-60. The essentials: as §2
For assay [24], the system named is K562. Briefly: Cytotoxicity against human K562 cells at 10^-5 M after 72 hrs by MTS assay. The following applies: K562, 72 h, read-out: GI. It counts as functional. The essentials: as §2
Assay [25] has as its system HCT-116. Briefly: Cytotoxicity against human HCT116 cells at 10^-6 M after 72 hrs by MTS assay. The assay is classed as functional. The following applies: HCT-116, 72 h, read-out: GI. The gist of the method: as §2
The subject of assay [26] is HT-29. Briefly: Cytotoxicity against human HT-29 cells at 10^-6 M after 72 hrs by MTS assay. It counts as functional. The following applies: HT-29, 72 h, read-out: GI. The gist of the method:
as §2

Assay [27] concerns HCT-15. Briefly: Cytotoxicity against human HCT15 cells at 10^-6 M after 72 hrs by MTS assay. Particulars: HCT-15, 72 h, read-out: GI. The assay is classed as functional. The essentials:
as §2

The subject of assay [28] is MCF7. The assay is described as follows: Cytotoxicity against human MCF7 cells at 10^-6 M after 72 hrs by MTS assay. The assay is classed as functional. The following applies: MCF7, 72 h, read-out: GI.
A short description of assay [29]: Cytotoxicity against human MDA231 cells at 10^-6 M after 72 hrs by MTS assay. The following applies: MDA-MB-231, 72 h, read-out: GI. It counts as functional. The essentials:
as §1

Assay [30] deals with A549. The assay is described as follows: Cytotoxicity against human A549 cells at 10^-6 M after 72 hrs by MTS assay. It counts as functional. The following applies: A549, 72 h, read-out: GI. The essentials: as §2

Activity calls are given as the source filed them. The rule behind the calls is not given here.

For the compound `COc1ccc(C(=C(COC(C)=O)COC(C)=O)c2cc(OC)c(OC)c(OC)c2)cc1O[Si](C)(C)C(C)(C)C`, in assay [1], the “tubulin polymerization inhibition call (active/not active)” value was “inactive”.

On to `COc1cc(/C(=C2\O[C@@H]([C@H]3COC(C)(C)O3)[C@H]3OC(C)(C)O[C@@H]23)c2cccc(N)c2)cc(OC)c1OC`, for which the Activity in [2] is reported as 102%.

As to `COc1cc(/C(=C2\O[C@@H]([C@H]3COC(C)(C)O3)[C@H]3OC(C)(C)O[C@@H]23)c2cccc([N+](=O)[O-])c2)cc(OC)c1OC`, the inhibition of growth at 1 µM in assay [3] worked out at 2%; in assay [4] it was 12%; in [5] it was 15%; in [6] it was 0%; in assay [7], 4%; in assay [8], 2%. The inhibition of growth at 1 µM in assay [9] was 13%; in [10], 8%; in [25], 5%; in assay [26], 7%; in [27], 6%; in assay [28], 7%. Further, the inhibition of growth at 1 µM in [29] was found to be 0%; in assay [30] it was 10%. The inhibition of growth at 10 µM is 8% in [11]; 0% in assay [12]; 5% in assay [13]; 11% in [14]; 16% in assay [15]; 12% in [16]. The inhibition of growth at 10 µM in assay [17] was 0%; in assay [18] it was 20%; in [19], 40%; in assay [20], 0%; in [21] it was 0%; in assay [22], 22%. In addition, the inhibition of growth at 10 µM came out at 29% in [23] and 9% in assay [24].

Turning to `COc1cc(/C(=C2/O[C@@H]([C@H](O)CO)[C@H]3OC(C)(C)O[C@@H]23)c2cccc([N+](=O)[O-])c2)cc(OC)c1OC`, the inhibition of growth at 1 µM in assay [3] was determined as 1%; in assay [4], 17%; in assay [5], 10%; in assay [6], 0%; in [7], 0%; in [8] it was 11%. In addition, the inhibition of growth at 1 µM in assay [9] was found to be 6%; in assay [10], 0%; in assay [25], 0%; in assay [26] it was 4%; in assay [27], 10%; in assay [28], 4%. For the same compound, the values for the inhibition of growth at 1 µM in assay [29] and in [30] were 0% and 8%, respectively. Also, the inhibition of growth at 10 µM in [11] amounted to 0%; in assay [12], 4%; in assay [13] it was 6%; in assay [14], 14%; in assay [15], 0%; in assay [16] it was 14%. For the same compound, the inhibition of growth at 10 µM was 23% in assay [17]; 26% in [18]; 16% in assay [19]; 0% in assay [20]; 0% in assay [21]; 10% in assay [22]. In addition, the inhibition of growth at 10 µM in [23] stood at 11%; in assay [24], 18%.

For `COc1ccc(/C(=C2/O[C@@H]([C@H](O)CO)[C@H]3OC(C)(C)O[C@@H]23)c2cc(OC)c(OC)c(OC)c2)cc1O`, the Activity in assay [2] is recorded as 79%.

`COc1cc(C(=C(CO)CO)c2cc(OC)c(OC)c(OC)c2)cc(OC)c1OC`: the inhibition of growth at 1 µM in [3] stood at 18%; in assay [4], 13%; in [5], 13%; in assay [6] it was 0%; in assay [7] it was 0%; in assay [8], 17%. Further, the inhibition of growth at 1 µM is 17% in [9]; 4% in assay [10]; 6% in assay [25]; 0% in assay [26]; 8% in assay [27]; 8% in assay [28]. In addition, the inhibition of growth at 1 µM in [29] and in assay [30] was 0% throughout. Further, the inhibition of growth at 10 µM in [11] worked out at 0%; in assay [12] it was 0%; in assay [13], 22%; in assay [14], 31%; in assay [15] it was 42%; in assay [16], 13%. Also, the inhibition of growth at 10 µM in assay [17] turned out to be 26%; in assay [18], 35%; in assay [19], 14%; in assay [20], 0%; in [21], 0%; in assay [22], 40%. The inhibition of growth at 10 µM was 0% in [23] and 25% in assay [24]. Besides, in assay [1], the “tubulin polymerization inhibition call (active/not active)” value was “inactive”.

For the compound `COc1cc(C(=C2O[C@@H]([C@H](O)CO)[C@H]3OC(C)(C)O[C@@H]23)c2cc(OC)c(OC)c(OC)c2)cc(OC)c1OC`, in [2], the Activity came out at 103%.
